In brackets after ≈: the same amount, converted by molar mass. Activity calls are given as the source filed them. No cut-off for these calls is given here.
How the values were obtained:
IMR-32 [1] = assay: Inhibition of ferrous ammonium sulphate-induced ferroptosis in human IMR32 cells preincubated for 1 hr followed by ferrous ammonium sulphate stimulation and measured after 13 hrs by sytox green-based fluorescence assay
[2] = Metabolic stability in rat plasma assessed as compound recovery at 50 uM after 6 hrs by LC/MS/MS analysis; assay type: ADME, cell-free; conditions: read-out: Drug recovery
In short: (§1)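 Compound incubated in human, rat or mouse plasma; percentage of remaining parent compound determined after 6 h.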

Mus musculus [3] = assay: In vivo inhibition of iron sulphate-induced ferroptosis in C57BL/6N mouse assessed as LDH levels in plasma at 20 umol/kg, iv administered 15 mins prior to acute iron poisoning and measured after 2 hrs (reference value: 3572 +/- 185 U/L); assay type: functional
[4] = Kinetic solubility in PBS at pH 7.4 after 2 hrs by turbidimetric method; assay type: physicochemical; conditions: read-out: Kinetic_solubility
In short: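 Kinetic solubility by turbidity (UV/VIS reading); final compound 3.125–200 μM, from 4 μL DMSO solution in 196 μL 10 mM PBS pH 7.4.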

[5] = Metabolic stability in mouse plasma assessed as compound recovery at 50 uM after 6 hrs by LC/MS/MS analysis; assay type: ADME, cell-free; conditions: read-out: Drug recovery
In short: as §1

IMR-32 [6] = assay: Inhibition of erastin-induced ferroptosis in human IMR32 cells preincubated for 1 hr followed by erastin stimulation and measured after 13 hrs by sytox green-based fluorescence assay; assay type: functional, cell-based
In short: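 IMR-32 neuroblastoma cells seeded at 25,000/well, next day pretreated 1 h in triplicate with 1/3 dilution series (5 μM to 0.68 nM) plus Sytox Green 1.6 μM, then erastin 10 μM.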

[7] = Metabolic stability in human plasma assessed as compound recovery at 50 uM after 6 hrs by LC/MS/MS analysis; assay type: ADME, cell-free; conditions: read-out: Drug recovery
In short: as §1

[8] = Intrinsic clearance in human liver microsomes at 50 uM after 15 mins to 24 hrs by LC/MS/MS analysis; assay type: ADME, microsome; conditions: read-out: CLH
In short: (§2)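 Intrinsic clearance calculated from measured microsomal half-life in human, mouse or rat liver microsomes, accounting for protein concentration and incubation volume with species-specific parameters.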

[9] = Intrinsic clearance in mouse liver microsomes at 50 uM after 15 mins to 24 hrs by LC/MS/MS analysis; assay type: ADME, microsome; conditions: read-out: CLH
In short: as §2

[10] = Intrinsic clearance in rat liver microsomes at 50 uM after 15 mins to 24 hrs by LC/MS/MS analysis; assay type: ADME, microsome; conditions: read-out: CLH
In short: as §2

[11] = Half life in human liver microsomes at 10 uM in presence of NADPH regenerating system by LC/MS/MS analysis; assay type: ADME, microsome
In short: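 Incubation with human liver microsomes; metabolism by CYP450 and other NADP-dependent enzymes monitored and expressed as half-life (h).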

[12] = Plasma concentration in Wistar rat at 5 mg/kg, iv after 0.083 to 24 hrs by UPLC-MS analysis; assay type: ADME, organism-based; conditions: in vivo
In short: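 Single iv 5 mg/kg to three male Wistar rats; blood sampled at 0.083, 0.25, 0.5, 1, 2, 4 and 24 h; plasma drug measured by UPLC–tandem quadrupole MS, detection limit 53.1 ng/mL.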

Mus musculus [13] = assay: Toxicity in wild type mouse assessed as ALT levels in plasma at 20 umol/kg, ip administered daily for 4 weeks measured at day 28 (reference value: <25 U/L); assay type: organism-based; conditions: in vivo, 672 h
Mus musculus [14] = assay: Toxicity in wild type mouse assessed as CK levels in plasma at 20 umol/kg, ip administered daily for 4 weeks measured at day 28 (reference value: 1501 +/- 196 U/L); assay type: organism-based; conditions: in vivo, 672 h
Mus musculus [15] = assay: Toxicity in wild type mouse assessed as urea levels in plasma at 20 umol/kg, ip administered daily for 4 weeks measured at day 28 (reference value: 42 +/- 2 mg/dl); assay type: organism-based; conditions: in vivo, 672 h
Mus musculus [16] = assay: Toxicity in wild type mouse assessed as relative gain in body weight at 20 umol/kg, ip administered daily for 4 weeks measured during compound dosing (reference value: 14.8 +/- 3.4%); assay type: organism-based; conditions: in vivo, 672 h
Mus musculus [17] = assay: Toxicity in wild type mouse assessed as AST levels in plasma at 20 umol/kg, ip administered daily for 4 weeks measured at day 28 (reference value: 110 +/- 8 U/L); assay type: organism-based; conditions: in vivo, 672 h
Mus musculus [18] = assay: Toxicity in wild type mouse assessed as body temperature at 20 umol/kg, ip administered daily for 4 weeks measured during compound dosing (reference value: 37 +/- 0.6 degreeC); assay type: organism-based; conditions: in vivo, 672 h
Mus musculus [19] = assay: Toxicity in wild type mouse assessed as creatinine levels in plasma at 20 umol/kg, ip administered daily for 4 weeks measured at day 28 (reference value: <0.2 mg/dl); assay type: organism-based; conditions: in vivo, 672 h
Mus musculus [20] = assay: Toxicity in wild type mouse assessed as LDH levels in plasma at 20 umol/kg, ip administered daily for 4 weeks measured at day 28 (reference value: 227 +/- 18 U/L); assay type: organism-based; conditions: in vivo, 672 h
Mus musculus [21] = assay: Toxicity in wild type mouse assessed as troponin levels in plasma at 20 umol/kg, ip administered daily for 4 weeks measured at day 28 (reference value: 0.041 +/- 0.005 ug/l); assay type: organism-based; conditions: in vivo, 672 h

CNCCNS(=O)(=O)c1ccc(NC2CCCCC2)c(NCc2ccccc2)c1.Cl
inhibition (IMR-32 [1]): Active | remaining at 6 h, 50 µM [2]: 65.8% | Activity (Mus musculus [3]): 2093 U/L | solubility kinetic at 2 h [4]: > 200 µM | remaining at 6 h, 50 µM [5]: 100% | IC50 (IMR-32 [6]): 3 nM | remaining at 6 h, 50 µM [7]: 90.3% | CLint scaled at 50 µM [8]: 1.7 mL/min/kg | CLint scaled at 50 µM [9]: 139 mL/min/kg | CLint scaled at 50 µM [10]: 161 mL/min/kg

CN(C)CCNS(=O)(=O)c1ccc(NC2CCCCC2)c(NCc2ccccc2)c1
solubility kinetic at 2 h [4]: > 200 µM | IC50 (IMR-32 [6]): 554 nM

Cl.NCCNS(=O)(=O)c1ccc(NC2CCCCC2)c(N)c1
solubility kinetic at 2 h [4]: > 200 µM | IC50 (IMR-32 [6]): 306 nM

CCOC(=O)c1ccc(NC2CCCCC2)c(N)c1
inhibition (IMR-32 [1]): Active | half-life at 10 µM [11]: 6.54 min | remaining at 6 h, 50 µM [2]: 1.1% | Activity (Mus musculus [3]): 2898 U/L | solubility kinetic at 2 h [4]: > 200 µM | remaining at 6 h, 50 µM [5]: 0% | IC50 (IMR-32 [6]): 33 nM | remaining at 6 h, 50 µM [7]: 47.3%

CN1CCN(CCNS(=O)(=O)c2ccc(NC3CCCCC3)c(NCc3ccncc3)c2)CC1
solubility kinetic at 2 h [4]: > 200 µM | IC50 (IMR-32 [6]): 1520 nM

CN1CCN(CCNS(=O)(=O)c2ccc(NC3CCCCC3)c(N)c2)CC1
solubility kinetic at 2 h [4]: > 200 µM | IC50 (IMR-32 [6]): 236 nM

O=S(=O)(NCCN1CCOCC1)c1ccc(NC2CCCCC2)c(NCc2ccccc2)c1
remaining at 6 h, 50 µM [2]: 100% | solubility kinetic at 2 h [4]: 50 to 100 µM (≈ 23.6 to 47.3 µg/mL) | remaining at 6 h, 50 µM [5]: 100% | IC50 (IMR-32 [6]): 24 nM | remaining at 6 h, 50 µM [7]: 100% | CLint scaled at 50 µM [8]: 22.6 mL/min/kg | CLint scaled at 50 µM [9]: 1220 mL/min/kg | CLint scaled at 50 µM [10]: 326 mL/min/kg

COCCNS(=O)(=O)c1ccc(NC2CCCCC2)c(NCc2ccccc2)c1
solubility kinetic at 2 h [4]: 25 to 50 µM (≈ 10.4 to 20.9 µg/mL) | IC50 (IMR-32 [6]): 22 nM

CN(C)CCNS(=O)(=O)c1ccc(NC2CCCCC2)c(N)c1
solubility kinetic at 2 h [4]: > 200 µM | IC50 (IMR-32 [6]): 160 nM

O=S(=O)(NCCN1CCOCC1)c1ccc(NC2CCCCC2)c(NCc2ccncc2)c1
solubility kinetic at 2 h [4]: > 200 µM | IC50 (IMR-32 [6]): 191 nM

COCCNS(=O)(=O)c1ccc(NC2CCCCC2)c(N)c1
solubility kinetic at 2 h [4]: > 200 µM | IC50 (IMR-32 [6]): 492 nM

CN(C)CCNS(=O)(=O)c1ccc(NC2CCCCC2)c(NCc2ccncc2)c1
solubility kinetic at 2 h [4]: > 200 µM | IC50 (IMR-32 [6]): 1560 nM

CN1CCN(CCNS(=O)(=O)c2ccc(NC3CCCCC3)c(NCc3ccccc3)c2)CC1
solubility kinetic at 2 h [4]: > 200 µM | IC50 (IMR-32 [6]): 1070 nM

Cl.NCCNS(=O)(=O)c1ccc(NC2CCCCC2)c(NCc2ccccc2)c1
inhibition (IMR-32 [1]): Active | remaining at 6 h, 50 µM [2]: 100% | Activity (Mus musculus [3]): 2293 U/L | solubility kinetic at 2 h [4]: > 200 µM | remaining at 6 h, 50 µM [5]: 100% | IC50 (IMR-32 [6]): 12 nM | remaining at 6 h, 50 µM [7]: 100% | CLint scaled at 50 µM [8]: 1.3 mL/min/kg | CLint scaled at 50 µM [9]: 4.8 mL/min/kg | CLint scaled at 50 µM [10]: 27.4 mL/min/kg

Cl.Nc1cc(S(=O)(=O)NCCN2CCNCC2)ccc1NC1CCCCC1
solubility kinetic at 2 h [4]: > 200 µM | IC50 (IMR-32 [6]): 296 nM

CNCCNS(=O)(=O)c1ccc(NC2CCCCC2)c(N)c1.Cl
solubility kinetic at 2 h [4]: > 200 µM | IC50 (IMR-32 [6]): 214 nM

COCCNS(=O)(=O)c1ccc(NC2CCCCC2)c(NCc2ccncc2)c1
solubility kinetic at 2 h [4]: > 200 µM | IC50 (IMR-32 [6]): 97 nM

Cl.NCCNS(=O)(=O)c1ccc(NC2CCCCC2)c(NCc2ccncc2)c1
solubility kinetic at 2 h [4]: 100 to 200 µM | IC50 (IMR-32 [6]): 112 nM

Nc1cc(S(=O)(=O)NCCN2CCOCC2)ccc1NC1CCCCC1
solubility kinetic at 2 h [4]: > 200 µM | IC50 (IMR-32 [6]): 448 nM

CNCCNS(=O)(=O)c1ccc(NC2CCCCC2)c(NCc2ccncc2)c1.Cl
solubility kinetic at 2 h [4]: > 200 µM | IC50 (IMR-32 [6]): 157 nM

Cl.O=S(=O)(NCCN1CCNCC1)c1ccc(NC2CCCCC2)c(NCc2ccncc2)c1
solubility kinetic at 2 h [4]: > 200 µM | IC50 (IMR-32 [6]): 442 nM

Cl.O=S(=O)(NCCN1CCNCC1)c1ccc(NC2CCCCC2)c(NCc2ccccc2)c1
inhibition (IMR-32 [1]): Active | Cp [12]: < 53.1 ng/mL | remaining at 6 h, 50 µM [2]: 85.8% | Activity (Mus musculus [13]): < 25 U/L | Activity (Mus musculus [14]): 1865 U/L | Activity (Mus musculus [3]): 2346 U/L | Activity (Mus musculus [15]): 43 mg/dL | Activity (Mus musculus [16]): 10.4% | solubility kinetic at 2 h [4]: > 200 µM | Activity (Mus musculus [17]): 123 U/L | T (Mus musculus [18]): 37 °C | remaining at 6 h, 50 µM [5]: 100% | Activity (Mus musculus [19]): < 0.2 mg/dL | IC50 (IMR-32 [6]): 10 nM | remaining at 6 h, 50 µM [7]: 84.2% | CLint scaled at 50 µM [8]: 1.1 mL/min/kg | CLint scaled at 50 µM [9]: 18 mL/min/kg | CLint scaled at 50 µM [10]: 3.4 mL/min/kg | Activity (Mus musculus [20]): 263 U/L | Activity (Mus musculus [21]): 0.044 µg/L

From ChEMBL document CHEMBL4152389, “Discovery of Novel, Drug-Like Ferroptosis Inhibitors with in Vivo Efficacy” (J Med Chem, 2018)
